Results published in ChEMBL document CHEMBL1135786, “Anti-AIDS agents 49. Synthesis, anti-HIV, and anti-fusion activities of IC9564 analogues based on betulinic acid” (J Med Chem, 2002).

How the values were obtained:
Type in all cases: functional, organism-based
[1] = tested on: Human immunodeficiency virus 1; assay: Anti HIV-1 activity against the virus NL4-3 using MAGI assay; conditions: Human immunodeficiency virus 1, MAGI
How it was run: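 HeLa-CD4/CCR5/β-gal indicator cells seeded at 10 000/well, grown 1 day in DMEM with G418 (500 µg/mL) and hygromycin (250 µg/mL). Infected with virus dilutions in presence of graded compound concentrations, 2 days at 37 °C. Fixed (1% formaldehyde, 0.2% glutaraldehyde), X-gal stained (0.4 mg/mL). Blue (Tat-expressing) cells counted; EC50 = concentration halving infected-cell number.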

[2] = tested on: Human immunodeficiency virus 1; assay: Anti HIV-1 activity against the virus NL4-3 using fusion assay
How it was run: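 COS cells (10⁶) electroporated (950 µF, […]) with 2 µg vector expressing HIV-1 NL4-3 envelope, cultured 1 day. Then 10⁴ transfected cells mixed with 7 × 10⁴ MOLT-4 cells. Graded compound concentrations added, 24 h at 37 °C. Multinucleated syncytia counted microscopically over entire well; EC50 from syncytium inhibition.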

[3] = tested on: Human immunodeficiency virus 1; assay: Anti HIV-1 activity against infected H9 lymphocyte cells; conditions: Human immunodeficiency virus 1, H9
How it was run: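 HIV-1 acutely infected H9 lymphocytes cultured with the test agent; EC50 (µM) reported.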

| SMILES | EC50 [1] | EC50 [2] | EC50 [3] |
| --- | --- | --- | --- |
| C=C(C)[C@@H]1CC[C@]2(C(=O)NCCC(=O)N[C@@H](CC(C)C)C(=O)OC)CC[C@]3(C)[C@H](CC[C@@H]4[C@@]5(C)CC[C@H](O)C(C)(C)[C@@H]5CC[C@]43C)[C@@H]12 | > 38 µM | 7.63 µM | – |
| C=C(C)[C@@H]1CC[C@]2(C(=O)NCCCCCCCCCCC(=O)OC)CC[C@]3(C)[C@H](CC[C@@H]4[C@@]5(C)CC[C@H](OC(C)=O)C(C)(C)[C@@H]5CC[C@]43C)[C@@H]12 | 10.2 µM | > 29 µM | – |
| C=C(C)[C@@H]1CC[C@]2(C(=O)NCCCCCCCCCCC(=O)N[C@@H](CC(C)C)C(=O)O)CC[C@]3(C)[C@H](CC[C@@H]4[C@@]5(C)CC[C@H](O)C(C)(C)[C@@H]5CC[C@]43C)[C@@H]12 | 0.46 µM | 0.33 µM | – |
| C=C(C)[C@@H]1CC[C@]2(C(=O)N[C@@H](CC(C)C)C(=O)OC)CC[C@]3(C)[C@H](CC[C@@H]4[C@@]5(C)CC[C@H](OC(C)=O)C(C)(C)[C@@H]5CC[C@]43C)[C@@H]12 | > 40 µM | > 32 µM | – |
| C=C(C)[C@@H]1CC[C@]2(C(=O)NCCCCCCCCCCC(=O)N[C@@H](CC(C)C)C(=O)OC)CC[C@]3(C)[C@H](CC[C@@H]4[C@@]5(C)CC[C@H](O)C(C)(C)[C@@H]5CC[C@]43C)[C@@H]12 | > 32 µM | > 26 µM | – |
| C=C(C)[C@@H]1CC[C@]2(C(=O)NCCCCCCCC(=O)N[C@@H](CC(C)C)[C@H](O)CC(=O)O)CC[C@]3(C)[C@H](CC[C@@H]4[C@@]5(C)CC[C@H](O)C(C)(C)[C@@H]5CC[C@]43C)[C@@H]12 | 0.4 µM | 0.66 µM | – |
| CC(C)C[C@H](NC(=O)CCCCCCCNC(=O)[C@]12CC[C@@H](C(C)C)[C@@H]1[C@H]1CC[C@@H]3[C@@]4(C)CC[C@H](O)C(C)(C)[C@@H]4CC[C@@]3(C)[C@]1(C)CC2)[C@H](O)CC(=O)O | 0.33 µM | 0.4 µM | – |
| C=C(C)[C@@H]1CC[C@]2(C(=O)NCCC(=O)N[C@@H](CC(C)C)C(=O)O)CC[C@]3(C)[C@H](CC[C@@H]4[C@@]5(C)CC[C@H](O)C(C)(C)[C@@H]5CC[C@]43C)[C@@H]12 | > 39 µM | > 31 µM | – |
| C=C(C)[C@@H]1CC[C@]2(C(=O)NCCCCCCCCCCC(=O)O)CC[C@]3(C)[C@H](CC[C@@H]4[C@@]5(C)CC[C@H](O)C(C)(C)[C@@H]5CC[C@]43C)[C@@H]12 | 0.7 µM | 0.31 µM | – |
| C=C(C)[C@@H]1CC[C@]2(C(=O)N[C@@H](CC(C)C)C(=O)O)CC[C@]3(C)[C@H](CC[C@@H]4[C@@]5(C)CC[C@H](O)C(C)(C)[C@@H]5CC[C@]43C)[C@@H]12 | – | 5.48 µM | 3.22 µM |
| C=C(C)[C@@H]1CC[C@]2(C(=O)NCCCCCCCC(=O)OC)CC[C@]3(C)[C@H](CC[C@@H]4[C@@]5(C)CC[C@H](OC(C)=O)C(C)(C)[C@@H]5CC[C@]43C)[C@@H]12 | 29.1 µM | > 31 µM | – |
| C=C(C)[C@@H]1CC[C@]2(C(=O)NCCCCCCCC(=O)N[C@@H](CC(C)C)C(=O)OC)CC[C@]3(C)[C@H](CC[C@@H]4[C@@]5(C)CC[C@H](O)C(C)(C)[C@@H]5CC[C@]43C)[C@@H]12 | 0.52 µM | 0.86 µM | – |
| Cc1cn([C@H]2C[C@H](N=[N+]=[N-])[C@@H](CO)O2)c(=O)[nH]c1=O [ZIDOVUDINE] | 0.075 µM | > 75 µM | – |
| C=C(C)[C@@H]1CC[C@]2(C(=O)NCCCCCCCC(=O)N[C@@H](CC(C)C)C(=O)O)CC[C@]3(C)[C@H](CC[C@@H]4[C@@]5(C)CC[C@H](O)C(C)(C)[C@@H]5CC[C@]43C)[C@@H]12 | 1.38 µM | 1.1 µM | – |
| C=C(C)[C@@H]1CC[C@]2(C(=O)NCCC(=O)OC)CC[C@]3(C)[C@H](CC[C@@H]4[C@@]5(C)CC[C@H](OC(C)=O)C(C)(C)[C@@H]5CC[C@]43C)[C@@H]12 | 26.7 µM | 21.4 µM | – |
| C=C(C)[C@@H]1CC[C@]2(C(=O)NCCC(=O)O)CC[C@]3(C)[C@H](CC[C@@H]4[C@@]5(C)CC[C@H](O)C(C)(C)[C@@H]5CC[C@]43C)[C@@H]12 | > 47 µM | > 38 µM | – |
| CC(=O)O[C@H]1CC[C@]2(C)[C@H]3CC[C@@H]4[C@H]5[C@H](C(C)C)CC[C@]5(C(=O)NCCCCCCCC(=O)N[C@@H](CC(C)C)[C@H](O)CC(=O)OCc5ccccc5)CC[C@@]4(C)[C@]3(C)CC[C@H]2C1(C)C | > 28 µM | > 22 µM | – |
